From PubChem BioAssay
Compounds with a hit are over-represented: about 1.7% of the library has one in this group of screens.
Scp1 inh: Scp-1 phosphatase inhibitors, primary screen, biochemical, colorimetric, uHTS. Carboxy-terminal domain RNA polymerase II polypeptide A small phosphatase 1 (Homo …. Recombinant Scp1, phosphopeptide, malachite green phosphate absorbance. inhibition, % at 20 µM. 340,000 tested, 0.88% active. AID 493091, 2011;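 active = inhibition above about 50% at 20 µM, limit read from the data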;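 also: plate controls were DMSO wells with enzyme for no effect and wells lacking enzyme for full effect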
Target sequence (Q9GZU7 76-261 limits assumed): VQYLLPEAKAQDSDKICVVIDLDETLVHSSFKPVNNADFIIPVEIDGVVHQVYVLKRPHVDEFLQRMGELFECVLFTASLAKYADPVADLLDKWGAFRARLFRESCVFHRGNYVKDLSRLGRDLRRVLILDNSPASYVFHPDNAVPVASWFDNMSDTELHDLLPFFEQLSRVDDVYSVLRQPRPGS
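Test system – truncated SCP-1 phosphatase (76-261aa) · Reagent – Phosphorylated 17-residue peptide substrate · Incubation – 45 min room-temperature reaction, 5 min colour, 30 min stabiliser · Detection – colorimetric phosphate reagent with accelerator and stabiliser, absorbance at 630 nm · Measure – % inhibition at 20 µM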
STEP inh: STEP phosphatase inhibitors, primary screen, biochemical, fluorescence intensity, uHTS; Tyrosine-protein phosphatase non-receptor type 5 (Homo sapiens), P54829; recombinant STEP, OMFP fluorogenic substrate; inhibition, % at 20 µM; 360,000 tested, 0.25% active; AID 588621, 2011;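 active = inhibition at 20 µM, scaled per plate between control wells, above about 37%, limit read from the data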;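 also: 0% = DMSO with enzyme and substrate and 100% = substrate only without enzyme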
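medium = Bis-Tris buffer pH 6.0, 2.5 mM DTT, 0.005% Tween 20 | test system = STEP (striatal-enriched tyrosine phosphatase) enzyme, cell-free | measure = normalized % inhibition | compound dosing = 20 µM, 1% DMSO | also added = 25 µM OMFP | schedule = reaction 20 min, ambient temperature | measured by = fluorescence read at 480 nm ex / 540 nm em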
SUMO1 PPI mod: modulators of SUMO1 protein-protein interactions, primary screen, biochemical, uHTS. SUMO1 binding to a labelled peptide, TR-FRET, 1 h. inhibition, % at 20 µM. AID 602429, 2012. 360,000 tested, 0.33% active; in the data active = inhibition above about 37%
Target sequence (P63165 whole entry, looked up): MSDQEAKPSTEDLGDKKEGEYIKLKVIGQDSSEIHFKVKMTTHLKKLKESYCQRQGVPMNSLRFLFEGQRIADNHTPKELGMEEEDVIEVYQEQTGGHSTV
LMPTP inh: LMPTP phosphatase inhibitors, primary screen, biochemical, fluorescence intensity, uHTS | Low molecular weight phosphotyrosine protein phosphatase (Homo sapiens), P24666 | AID 651560, 2012 | 360,000 tested, 0.22% active | recombinant LMPTP-A, OMFP fluorogenic substrate | inhibition, % at 20 µM;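 active = compounds that cut the enzyme signal by at least half of the control window in the single-dose screen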;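 also: plate controls were DMSO wells with enzyme plus substrate for no effect and substrate without enzyme for full effect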
Target sequence (P24666 whole entry, looked up): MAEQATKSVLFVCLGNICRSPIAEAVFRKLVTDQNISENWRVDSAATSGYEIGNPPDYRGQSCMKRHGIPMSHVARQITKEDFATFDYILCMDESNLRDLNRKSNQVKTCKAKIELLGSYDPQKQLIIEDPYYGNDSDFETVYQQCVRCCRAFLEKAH
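Test system – LMPTP-A enzyme · Amount – LMPTP-A at 0.625 nM final in the reaction · Buffer or medium – Bis-Tris pH 6.0, DTT, detergent · Reagent – OMFP 400 µM · Doses – single 20 µM dose · Schedule – reaction 50 min, room temperature, dark · Detection – fluorescence intensity of OMFP turnover product · Evaluation – percent inhibition versus substrate-only and uninhibited controls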
DNMT1 block: human DNMT1 methyltransferase inhibitors, primary screen, biochemical, molecular beacon, fluorescence, HinP1I cleavage, uHTS; DNA (cytosine-5)-methyltransferase 1 (Homo sapiens), P26358; inhibition (reported as % activation of signal), % at 10 µM; 360,000 tested, 0.83% active; AID 588458, 2011; in the data active = inhibition above about 50%
DNMT1 interf DR: spectral interference with molecular beacon fluorescence, dose response, artefact control for DNMT1 inhibitor project, biochemical, fluorescent molecular beacon | shares compounds with DNMT1 block | spectral interference counter-screen | IC50, µM | 200 tested, under 10 active; call rule not given here
DNMT1 inh conf: DNMT1 methyltransferase inhibitor retest, confirmation, biochemical, molecular beacon, fluorescence, single concentration; shares compounds with DNMT1 block; DNMT1 molecular beacon HinP1I cleavage; inhibition, % at 10 µM; 2,300 tested, 8% active; AID 602385, 2012;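 active = average inhibition of at least 30% in the single-concentration confirmation test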
DNMT1 interf: counter-screen for DNMT1 inhibitors: spectral interference; DNMT1 molecular beacon spectral interference counterscreen, fluorescence 485/520; 2,300 tested, 1% active; shares compounds with DNMT1 block; activation (fluorescence interference), % at 10 µM;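 active = activation of at least 30% at 10 µM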;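 also: DNMT1 catalytic domain with a HinP1I cleavage step and a FAM/dabcyl DNA beacon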
Numbers without * were called inactive; / = no result shown.

SMILES | Scp1 inh | STEP inh | SUMO1 PPI mod | LMPTP inh | DNMT1 block | DNMT1 inh conf | DNMT1 interf | others
CCNc1ccc(Br)cc(C(=O)/C=C/c2ccc3c(c2)OCO3)c1=O | 6 | 4 | 22 | 54* | 89* | 1 | 1
OC(c1ccc(F)c(F)c1)c1ncc(-c2ccccc2F)[nH]1 (configuration not stated) | / | 7 | -5 | -1 | -1 | / | /
O=C(NC1CCSC1=O)c1ccccc1 (configuration not stated) | -3 | 0 | 3 | 0 | 1 | / | /
CCN(CC)CCn1c2ccccc2c2cnc(N)c(C#N)c21 | 0 | -1 | 1 | -1 | 61* | 38* | 3 | DNMT1 interf DR=>99
CC(C)CN(C(=O)CN1C(=O)NC2(CCc3ccccc32)C1=O)C1CCS(=O)(=O)C1 (configuration not stated) | -7 | -3 | -1 | -1 | 0 | / | /
CCN(CC)c1ccc2cc(C(N)=O)c(=O)oc2c1 | 9 | -6 | -22 | -1 | 1 | / | /
CC(C)COc1ccc(-c2nn(-c3ccccc3)cc2/C=C2/SC(=S)N(CC(=O)O)C2=O)cc1 | 11 | 9 | 21 | 38 | 65* | 67* | -9 | DNMT1 interf DR=>99
CCN(CC)c1ccc2cc(-c3nnc(-c4ccncc4)o3)c(=O)oc2c1 | -4 | -190 | -6 | 6 | 136* | 88* | 61*
CCOc1cc(/C=C2\C(=O)N(c3nc(-c4ccc(Br)cc4)cs3)N=C2c2ccccc2)ccc1O | -16 | 4 | 21 | 10 | 96* | 93* | -5 | DNMT1 interf DR=>99
Cc1cc2nc3c(=O)n(CCc4ccccc4)c(=O)[nH]c3nc2cc1N | 8 | -60 | -36 | -2 | 63* | 65* | 90*
Cc1cccc(NC(=O)NCCN2CCN(c3ccccc3)CC2)c1C | -4 | 0 | 3 | -1 | 0 | / | /
Cc1ccc(/C=C2/C(=O)c3ccc(C(=O)O)cc3C2=O)o1 | 41 | 7 | 5 | 3 | 74* | 3 | -3
Cc1ccc(NC(=O)CSc2nnc(-c3ccco3)c(-c3ccco3)n2)cc1 | 57* | 6 | 19 | 8 | 92* | 7 | 7
CCCCCC(=O)N1CC2(CC(c3cccc(NC(=O)[C@@H]4CCC(=O)N4)c3)=NO2)C[C@@H]1C(N)=O (some centres not stated) | 0 | -2 | 0 | -1 | 6 | / | /
Cc1ccc(NCc2ccccc2OCc2ccccc2F)cc1 | 2 | -1 | -4 | 4 | -5 | / | /
Cc1cc2cc(CNC(=S)NC3CCCCC3)ccc2n1C | 4 | 3 | -7 | 5 | 63* | 6 | 6
CCN(CC)S(=O)(=O)c1ccc(OC)c(NS(=O)(=O)Cc2ccccc2)c1 | -5 | -1 | 1 | 1 | 1 | / | /
COc1ccc(C)cc1NC(=O)CN(Cc1nnc(-c2ccc(Cl)cc2)o1)C1CCCC1 | -2 | 7 | 0 | 9 | 59* | 0 | -2
CCCNC(=O)Cn1c(=O)/c(=C/c2ccc(-c3cccc([N+](=O)[O-])c3)o2)s/c1=C\C(=O)C(C)(C)C | -8 | -25 | 1 | 2 | 68* | 17 | 23
O=C1COc2ccc(C(=O)COC(=O)/C=C/c3ccc(Br)o3)cc2N1 | 81* | 30 | 81* | 71* | 100* | 27 | -4 | DNMT1 interf DR=>99
CCNc1nc(NCC)n2c(SCC(=O)Nc3ccccc3)nnc2n1 | -9 | -2 | 3 | -1 | 0 | / | /
N#CCOc1ccccc1CNC[C@H]1O[C@@H](n2cnc(C(N)=O)n2)[C@H](O)[C@@H]1O | -17 | 1 | 3 | -2 | 1 | / | /
Cc1ccc(C)c(/C(O)=C2/C(=O)C(=O)N(CCN3CCOCC3)C2c2ccco2)c1 (configuration not stated) | 27 | 3 | 0 | -1 | 83* | 2 | 3
O=C1NC(=S)N/C1=C/c1cc2c(cc1[N+](=O)[O-])OCO2 | 2 | 3 | 55* | -1 | 60* | 30* | -12 | DNMT1 interf DR=>99
CCOc1ccc(NC(=O)CN(C)C(=O)c2cc3c(s2)CCC3)cc1OCC | / | 5 | 16 | 17 | 94* | 15 | -2
SMILES | Scp1 inh | STEP inh | SUMO1 PPI mod | LMPTP inh | DNMT1 block | DNMT1 inh conf | DNMT1 interf | others
CC(C)c1ccc(OC(=O)c2ccc3c(=O)n4c(nc3c2)CCC4)cc1 | 38 | 0 | -2 | 2 | -3 | / | /
CC1(C(=O)NS(=O)(=O)Cc2cccc(Cl)c2)CCN1C(=O)c1ccc(C2CCCCC2)cc1 (configuration not stated) | / | 0 | 5 | -1 | 78* | 4 | 3
O=C(O)c1ccc([N+](=O)[O-])c2c1C(=O)c1ccccc1C2=O | 0 | -1 | -14 | -1 | 4 | / | /
CCCCn1c(N)c(N(CC(C)C)C(=O)c2cc(-c3ccco3)nc3ccccc23)c(=O)[nH]c1=O | 28 | 0 | 4 | 7 | 21 | / | /
COCC(O)Cn1ccnc1N=Nc1ccccc1 (configuration not stated) | / | -1 | -12 | -1 | -2 | / | /
Cc1ccc(NC(=O)COC(=O)c2ccc[n+]([O-])c2)c(Br)c1 | 5 | 2 | 3 | 0 | -4 | / | /
O=C(OCC12CC3CC(CC(C3)C1)C2)c1ccc(NCc2cc(O)ccc2O)cc1 | 7 | 0 | 4 | 6 | -46 | / | /
Cc1cc2c(c(=O)n1Cc1cccnc1)C(Cc1ccccc1)C(C#N)=C(N)O2 (configuration not stated) | 1 | 2 | -6 | 2 | 56* | -1 | 3
O=C(c1ccccc1)c1ccc(O)c(O)c1O | 66* | 32 | 20 | 51* | 78* | 7 | -3
Cc1ccc(SCC(=O)OC(C)C(=O)Nc2ccc(S(N)(=O)=O)cc2)cc1C (configuration not stated) | -6 | -1 | 2 | 0 | -2 | / | /
COc1ccc(CCNC(=O)C2CCN(C(=O)c3ccc(Cl)cc3)CC2)cc1OC | -4 | 0 | -3 | -1 | 0 | / | /
Cc1ccc(NC(=O)COc2ccc(/C=C3/SC(=Nc4ccccc4)N(Cc4cccnc4)C3=O)cc2)cc1 | 7 | 0 | -3 | -1 | 61* | -1 | -8
Cc1ccc(/C=C/C(=O)N2CCN(S(=O)(=O)c3cccs3)CC2)o1 | -5 | -2 | 9 | 0 | 0 | / | /
